# Measured values collected from several papers.
# Lines come from different studies, so protocols differ.
# Effect on: enzyme activity
# Mode: inhibitor
# CDK2 with cyclin A: Cyclin-dependent kinase 2, with cyclin A (CDK2, Homo sapiens, UniProt P24941)
# CDK2: Cyclin-dependent kinase 2 (CDK2, Homo sapiens, UniProt P24941)
Compound,target,technique,tested at,inhibition
CN1CC(Oc2cnc(C#N)cc2-c2ccn3nc(NC(=O)C4CC4)cc3c2)C1,CDK2 with cyclin A,,1 µM,0%
COc1cc(-c2cc(-c3ccc(N4CCNCC4)cc3)cnc2N)cc(OC)c1OC,CDK2 with cyclin A,,0.1 µM,1%
CNC(=O)c1ccccc1Nc1cc(Nc2ccc(N3CCOCC3)cc2OC)ncc1C(F)(F)F,CDK2,,1 µM,> 50%
C=CC(=O)Nc1cc(Nc2nccc(Nc3cc(Cl)c(F)cc3C(C)(C)O)n2)c(OC)cc1N1CC[C@@H](N(C)C)C1,CDK2 with cyclin A,,1 µM,-13%
Cn1cncc1C1=CN(c2ncnc3[nH]cnc23)CCS1,CDK2,radiometric,2 µM,49.1%
CC/C(=N\NC(=O)NCc1cccc(O)c1)c1ccc(O)c(C)c1O,"Cyclin-dependent kinase 2, with cyclin E1 (CDK2, Homo sapiens, UniProt P24941)",,0.1 µM,-16.4%
Cn1cnc(Br)c1C1=CN(c2ncnc3[nH]cnc23)CCS1,CDK2,radiometric,2 µM,50.8%
COc1cc2ncnc(Nc3ccc(Oc4ccccc4)c(C)c3C)c2cc1OC,CDK2 with cyclin A,,1 µM,1%
O=C(CSc1nc2nccnc2c(=O)n1CCc1ccccc1)Nc1nccs1,"Cyclin-dependent kinase 2, with cyclin O (CDK2, Homo sapiens, UniProt P24941)",,10 µM,3%
Nc1nc(Nc2ccc(S(N)(=O)=O)cc2)sc1C(=O)c1ccccc1[N+](=O)[O-],CDK2,,0.1 µM,95 to 96%
CN(C)C1CCN(CC#Cc2nn(C3CCCC3)c3nc(NCc4ccccc4)ncc23)C1 (stereo not drawn),CDK2 with cyclin A,FRET,10 µM,4%
CCCS(=O)(=O)Nc1ccc(F)c(C(=O)c2c[nH]c3ncc(-c4ccc(Cl)cc4)cc23)c1F,"Cyclin-dependent kinase 2, with cyclin E (CDK2, Homo sapiens, UniProt P24941)",,1 µM,< 10%
